In ChEMBL document CHEMBL4765431, “Novel phthalide derivatives: Synthesis and anti-inflammatory activity in vitro and in vivo” (Eur J Med Chem, 2020) one finds Activity, inhibition and IC50 data, which are given here for one compound.

In series [1] the test system is Rattus norvegicus. Nature of the series: Antiarthritic activity in Sprague-Dawley rat model of arthritis assessed as reduction in CFA-induced inflammatory cell infiltration at 40 mg/kg, ig administered daily for 28 days starting from 14 days post-immunization and measured every 3 days by H and E staining based histopathological analysis. The settings on record: time 28.0 day. It counts as functional, organism-based. The essentials:
(§1)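 AA rats (male SD, CFA intradermal into right hind paw) dosed intragastrically once daily at 20 or 40 mg/kg from day 14 to day 28. Killed after 29 days. Ankle joints fixed in 4% neutral buffered paraformaldehyde, decalcified in 10% EDTA, sectioned and H&E stained. Scored for synovial hyperplasia, inflammatory cell infiltration and cartilage destruction.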

Series [2] has as its system RAW264.7. Nature of the series: Activation of Nrf2/HO-1 signalling pathway in mouse RAW264.7 cells assessed as increase in Nrf2 nuclear translocation at 0.5 to 2 uM preincubated for 1 hr followed by LPS stimulation and measured after 6 hrs by DAPI staining based fluorescence microscopic analysis. The class given is cell-based. Conditions: filed as activator, dose 0.5-2 µM, time 7.0 hrs. A digest of the protocol:
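Cells grown on glass coverslips, treated 1 h, then LPS 0.5 µg/mL for 6 h. Fixed in 4% paraformaldehyde 20 min at room temperature, blocked 1 h in TBS with 0.1% Triton X-100 and 5% BSA. Stained with anti-Nrf2 and FITC anti-rabbit IgG, nuclei with DAPI. Imaged by inverted fluorescence microscope.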

Series [3] relates to RAW264.7. Kind of series: Antiinflammatory activity in mouse RAW264.7 cells assessed as inhibition of LPS-induced nitric oxide production at 10 uM preincubated for 1 hr followed by LPS stimulation and measured after 24 hrs by Griess reagent-based assay relative to control. It counts as functional. The settings on record: time 25 hrs. The essentials: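 RAW264.7 cells (7 × 10^4/well, used 24 h after seeding) in DMEM with 10% heat-inactivated FBS, 37 °C, 5% CO2. Pretreated 1 h with compound (10 µM screen; 0.625–10 µM dose series), then LPS 0.5 µg/mL for 24 h. Supernatant mixed 1:1 with Griess reagent, 15 min at room temperature, absorbance read at […].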

The test system of series [4] is RAW264.7. Kind of series: Activation of Nrf2/HO-1 signalling pathway in mouse RAW264.7 cells assessed as inhibition of LPS-induced NO production at 2 uM preincubated for 1 hr in presence of NAC followed by LPS stimulation and measured after 24 hrs by Griess reagent-based assay. Conditions: time 25.0 hrs. It counts as cell-based. The essentials: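 Cells pretreated 1 h with or without NAC 5 mM alongside 2 µM compound, then LPS 0.5 µg/mL for 24 h. Medium NO measured by Griess reagent. Means ± SD of three independent experiments.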

Series [5] has as its system RAW264.7. Kind of series: Anti-inflammatory activity in mouse RAW264.7 cells assessed as inhibition of LPS-induced COX-2 protein expression preincubated for 1 hr followed by LPS stimulation and measured after 24 hrs by Western blot analysis. The class given is functional, cell-based. Conditions: dose 0.5-2 µM, time 25.0 hrs. The essentials: (§2)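 Cells pretreated 1 h with 0.5, 1, 2 µM, then LPS 0.5 µg/mL for 24 h. iNOS, COX-2 and β-actin detected by Western blot (RIPA lysis, PVDF, primary 16 h at 4 °C, HRP secondary, ECL). Blots representative of three separate experiments.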

Series [6] relates to RAW264.7. Nature of the series: Inhibition of NF-kappaB activation in mouse RAW264.7 cells assessed as reduction in LPS-induced IkappaB protein degradation at 0.5 to 2 uM preincubated for 1 hr followed by LPS stimulation and measured after 30 mins by Western blotting analysis. The class given is cell-based. Conditions: dose 0.5-2 µM, time 90.0 min. The essentials:
(§3)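 Pretreatment 1 h with 0.5–2 µM, then LPS 0.5 µg/mL for 30 min. p-IκB, IκB, p-p65, p65, ERK, JNK, p38 and their phosphorylated forms, plus β-actin, detected by Western blot (RIPA lysis, SDS-PAGE, PVDF, primary 16 h at 4 °C, HRP secondary 1:5000, ECL).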
For orientation: A western blot detects proteins with antibodies after separation by electrophoresis.

For series [7], the system named is Rattus norvegicus. Kind of series: Antiarthritic activity in Sprague-Dawley rat model of CFA-induced arthritis assessed as reduction in paw swelling at 20 to 40 mg/kg, […] and measured every 3 days. Conditions: dose 20-40 mg/kg. It counts as functional, organism-based.
Series [8] has as its system RAW264.7. Kind of series: Inhibition of NF-kappaB activation in mouse RAW264.7 cells assessed as reduction in LPS-induced p65 nuclear translocation at 0.5 to 2 uM preincubated for 1 hr followed by LPS stimulation and measured after 30 mins by Western blotting analysis. It counts as cell-based. Conditions: dose 0.5-2 µM, time 90.0 min.
Series [9] concerns RAW264.7. Nature of the series: Antiinflammatory activity in mouse RAW264.7 cells assessed as inhibition of LPS-induced nitric oxide production preincubated for 1 hr followed by LPS stimulation and measured after 24 hrs by Griess reagent-based assay. It counts as functional, cell-based.
The subject of series [10] is RAW264.7. Nature of the series: Anti-inflammatory activity in mouse RAW264.7 cells assessed as inhibition of LPS-induced iNOS protein expression preincubated for 1 hr followed by LPS stimulation and measured after 24 hrs by Western blot analysis. The class given is functional, cell-based. Conditions: dose 0.5-2 µM, time 25.0 hrs. The essentials:
as §2

The subject of series [11] is RAW264.7. Kind of series: Cytotoxicity against mouse RAW264.7 cells assessed as reduction in cell viability incubated for 24 hrs in presence of LPS by MTT assay. The class given is cell-based. Conditions: RAW264.7, 24 h. On the technique in general: Formazan colour is commonly taken as a measure of viable cells.
The subject of series [12] is RAW264.7. Nature of the series: Cytotoxicity against mouse RAW264.7 cells assessed as reduction in cell viability incubated for 24 hrs in absence of LPS by MTT assay. The class given is cell-based. Conditions: RAW264.7, 24 h.
For series [13], the system named is Rattus norvegicus. Nature of the series: Antiarthritic activity in Sprague-Dawley rat model of arthritis assessed as reduction in CFA-induced cartilage destruction at 20 mg/kg, […] and measured every 3 days by H and E staining based histopathological analysis. It counts as functional, organism-based.
In series [14] the test system is Rattus norvegicus. Nature of the series: Antiarthritic activity in Sprague-Dawley rat model of arthritis assessed as reduction in CFA-induced inflammatory cell infiltration at 20 mg/kg, ig administered daily for 28 days starting from 14 days post-immunization and measured every 3 days by H and E staining based histopathological analysis. Conditions: time 28.0 day. The class given is functional, organism-based. The essentials: as §1

Series [15] deals with Rattus norvegicus. Nature of the series: Antiarthritic activity in Sprague-Dawley rat model of arthritis assessed as reduction in CFA-induced cartilage destruction at 40 mg/kg, ig […] and measured every 3 days by H and E staining based histopathological analysis. It counts as functional, organism-based.
For series [16], the system named is RAW264.7. Kind of series: Inhibition of MAPK signalling activation in mouse RAW264.7 cells assessed as reduction in LPS-induced p38 phosphorylation at 0.5 to 2 uM preincubated for 1 hr followed by LPS stimulation by Western blotting analysis. The class given is cell-based. The settings on record: dose 0.5-2 µM, TDE = time-dependent effect. The essentials: as §3

Series [17] has as its system RAW264.7. Kind of series: Inhibition of NF-kappaB activation in mouse RAW264.7 cells assessed as reduction in LPS-induced p65 phosphorylation at 0.5 to 2 uM preincubated for 1 hr followed by LPS stimulation and measured after 30 mins by Western blotting analysis. Conditions: dose 0.5-2 µM, time 90.0 min. The class given is cell-based. The essentials: as §3
Series [18] concerns RAW264.7. Nature of the series: Inhibition of MAPK signalling activation in mouse RAW264.7 cells assessed as reduction in LPS-induced JNK phosphorylation at 0.5 to 2 uM preincubated for 1 hr followed by LPS stimulation by Western blotting analysis. It counts as cell-based. Conditions: dose 0.5-2 µM, TDE = time-dependent effect. The essentials:
as §3

Series [19] deals with RAW264.7. Kind of series: Cytotoxicity against mouse RAW264.7 cells assessed as reduction in cell viability at 20 uM incubated for 24 hrs by MTT assay. The class given is cell-based. Conditions: raw264.7, 24 h. The essentials: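 RAW264.7 cells (1 × 10^4/well, used 24 h after seeding) exposed to 20 µM for 24 h. MTT (5 mg/mL stock) added for 4 h, supernatant removed, crystals dissolved in DMSO with 10–15 min shaking, absorbance at 492 nm.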

Active and inactive are the calls of the source. No cut-off for these calls is given here. Bounds are passed on as bounds.

The term inhibition denotes the percentage by which the read-out fell short of the control. As usually defined, the IC50 is the concentration needed to halve the response being measured. On to `COc1cc(OC)c2c(c1)C(C(O)c1ccc(OCc3ccc(F)cc3)cc1)OC2=O` (centres undefined), for which the outcome in the series with Rattus norvegicus [1], in the series on RAW264.7 [2], in the series on Rattus norvegicus [7], in the series on Rattus norvegicus [13], in the series on Rattus norvegicus [14] and with Rattus norvegicus [15] was Active. Also, the inhibition at 10 µM in the series on RAW264.7 [3] was 95.2%. The outcome in the series with RAW264.7 [4] was inactive. Moreover, the inhibition result in the series on RAW264.7 [5] was “Dose-dependent effect”; in the series with RAW264.7 [10], “Dose-dependent effect”; with RAW264.7 [16], “Tde”; in the series with RAW264.7 [18], “Tde”. Besides, the inhibition entry in the series with RAW264.7 [6], in the series with RAW264.7 [8] and with RAW264.7 [17] was “Active” in each case. For the same compound, the results for the IC50 in the series with RAW264.7 [9], in the series on RAW264.7 [11] and in the series with RAW264.7 [12] were 0.76 µM, > 40 µM and > 40 µM, respectively. The Activity result with RAW264.7 [19] is “Non-Toxic”.
